One series deals with D(3) dopamine receptor (Homo sapiens, UniProt P35462). The series is described as follows: Binding affinity at Dopamine receptor D3 expressed in CHO cells by [125I]iodosulpiride displacement. The class given is cell-based.
The target in series [1] is T1, D(2) dopamine receptor (Homo sapiens, UniProt P14416). Description: Binding affinity at Dopamine receptor D2 expressed in CHO cells by [125I]iodosulpiride displacement. The class given is cell-based.
A short description of series [2]: Compound was evaluated for the rate of clearance in rat upon intravenous administration. In kind it is ADME, organism-based. The note with it: in vivo. The essentials: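 Relative blood clearance measured at steady state. Compound dissolved in 5% (w/v) aqueous glucose with 2% (v/v) DMSO and 10% Encapsin HPB, target concentration 0.2 mg free base/ml. Given to rats as a constant-rate iv infusion over 12 h at a target 1 mg free base/kg/h, n = 3. Serial blood samples taken over the last 2 h to confirm steady state, then terminal exsanguination. Parent compound in blood measured by LC/MS/MS.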

The target of series [3] is T1, D(2) dopamine receptor. Description: Displacement of [125I]iodosulpiride from Dopamine receptor D2 expressed in CHO cells. In kind it is cell-based. (Displacement assays read how much labelled ligand stays bound in the presence of the test substance.)

A word on the Ki: it is the equilibrium dissociation constant of an inhibitor or competing ligand from its target. A high value points to lower affinity. A word on the clearance: it is the rate of elimination divided by the concentration. Higher therefore signals a high capacity for elimination.

T1 sequence (P14416 whole entry, the tested form may be a part): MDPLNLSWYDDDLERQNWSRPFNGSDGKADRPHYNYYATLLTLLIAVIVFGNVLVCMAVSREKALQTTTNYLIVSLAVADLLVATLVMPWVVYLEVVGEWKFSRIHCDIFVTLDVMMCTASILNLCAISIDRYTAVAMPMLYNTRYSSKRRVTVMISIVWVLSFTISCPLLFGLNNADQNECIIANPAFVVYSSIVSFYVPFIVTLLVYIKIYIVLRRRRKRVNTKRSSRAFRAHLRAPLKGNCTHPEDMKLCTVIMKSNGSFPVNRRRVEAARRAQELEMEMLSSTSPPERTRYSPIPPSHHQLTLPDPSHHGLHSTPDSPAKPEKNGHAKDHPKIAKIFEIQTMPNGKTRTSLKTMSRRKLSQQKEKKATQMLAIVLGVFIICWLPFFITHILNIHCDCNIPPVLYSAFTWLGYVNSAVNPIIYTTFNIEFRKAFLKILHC
Sequence of D(3) dopamine receptor (P35462 whole entry): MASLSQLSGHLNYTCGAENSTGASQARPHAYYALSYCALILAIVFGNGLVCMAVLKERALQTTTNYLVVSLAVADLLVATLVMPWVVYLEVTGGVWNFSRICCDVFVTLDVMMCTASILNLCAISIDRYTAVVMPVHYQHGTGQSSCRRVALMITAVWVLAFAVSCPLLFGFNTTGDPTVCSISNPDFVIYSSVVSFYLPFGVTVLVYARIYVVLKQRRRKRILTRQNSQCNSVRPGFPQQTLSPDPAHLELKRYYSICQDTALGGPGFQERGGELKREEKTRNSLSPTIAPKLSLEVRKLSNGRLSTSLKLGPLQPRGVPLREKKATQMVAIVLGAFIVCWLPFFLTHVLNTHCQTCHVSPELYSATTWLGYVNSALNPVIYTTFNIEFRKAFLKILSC

For `CS(=O)(=O)Oc1cccc2c1CC[C@H]1[C@@H]2CCCN1CCCCNC(=O)c1ccc(-c2ccccc2)cc1`, the values for the inhibition constant (Ki) at D(3) dopamine receptor and at D(2) dopamine receptor [1] were 251 nM and 398 nM, respectively.

Take `O=C(NCCCCN1CCC[C@H]2c3ccc(O)cc3CC[C@@H]21)c1ccc(-c2ccccc2)cc1`: the results for the Ki at D(3) dopamine receptor and on D(2) dopamine receptor [1] were 7.94 nM and 501 nM, respectively.

Consider `CS(=O)(=O)Oc1cccc2c1CC[C@@H]1[C@@H]2CCCN1CCCCNC(=O)c1ccc(-c2ccccc2)cc1` [listing 1 of 2 here], for which the inhibition constant (Ki) at D(3) dopamine receptor was 10 nM; at D(2) dopamine receptor [1], 316 nM. Besides, the clearance in series [2] stood at 61 mL/min/kg.

For the compound `O=C(NCCCCN1CCC[C@@H]2c3ccccc3CC[C@H]21)c1ccc(-c2ccccc2)cc1`, the Ki at D(3) dopamine receptor was 15.8 nM; at D(2) dopamine receptor [1], 501 nM. The clearance in series [2] was found to be 46 mL/min/kg.

On to `O=C(NCCCCN1CCC[C@@H]2c3ccccc3CC[C@@H]21)c1ccc(-c2ccccc2)cc1`, for which the Ki was 251 nM at D(3) dopamine receptor and 794 nM at D(2) dopamine receptor [3].

Regarding `COc1cccc2c1CC[C@@H]1[C@@H]2CCCN1CCCCNC(=O)c1ccc(-c2ccccc2)cc1`, the Ki on D(3) dopamine receptor and at D(2) dopamine receptor [1] was 794 nM each time.

With `CCCN(CCCCNC(=O)c1ccc(-c2ccccc2)cc1)C1CCc2c(Cl)cccc2C1` (stereo not drawn), the clearance in series [2] turned out to be 96 mL/min/kg.

Take `O=C(NCCCCN1CC[C@H]2c3ccc(O)cc3CC[C@@H]21)c1ccc(-c2ccccc2)cc1`: the Ki at D(3) dopamine receptor was 12.6 nM; on D(2) dopamine receptor [1], 316 nM.

Turning to `CS(=O)(=O)Oc1cccc2c1CC[C@H]1[C@H]2CCN1CCCCNC(=O)c1ccc(-c2ccccc2)cc1`, the Ki on D(3) dopamine receptor is 5.01 nM; on D(2) dopamine receptor [1], 316 nM.

Take `CS(=O)(=O)Oc1ccc2c(c1)CC[C@H]1[C@H]2CCCN1CCCCNC(=O)c1ccc(-c2ccccc2)cc1`: the Ki on D(3) dopamine receptor is 200 nM; at D(2) dopamine receptor [1], 2000 nM.

As to `O=C(NCCCCN1CC[C@H]2c3ccccc3CC[C@@H]21)c1ccc(-c2ccccc2)cc1`, the inhibitory constant (Ki) at D(3) dopamine receptor is 15.8 nM; on D(2) dopamine receptor [1], 501 nM.

As to `CS(=O)(=O)Oc1cccc2c1CC[C@H]1[C@H]2CCCN1CCCCNC(=O)c1ccc(-c2ccccc2)cc1`, the results for the inhibition constant (Ki) at D(3) dopamine receptor and at D(2) dopamine receptor [1] were 6.31 nM and 251 nM, respectively.

With `COc1cccc2c1CC[C@H]1[C@H]2CCCN1CCCCNC(=O)c1ccc(-c2ccccc2)cc1` (single isomer, unassigned), the inhibition constant (Ki) was 7.94 nM at D(3) dopamine receptor and 501 nM on D(2) dopamine receptor [1].

On to `CS(=O)(=O)Oc1cccc2c1CC[C@@H]1[C@@H]2CCCN1CCCCNC(=O)c1ccc(-c2ccccc2)cc1` [listing 2 of 2 here], for which the inhibition constant Ki at D(3) dopamine receptor and at D(2) dopamine receptor [1] was 1260 nM each time.

In the case of `COc1cccc2c1CC[C@H]1[C@H]2CCN1CCCCNC(=O)c1ccc(-c2ccccc2)cc1`, the inhibitory constant (Ki) at D(3) dopamine receptor is 15.8 nM; on D(2) dopamine receptor [1], 631 nM.

For `O=C(NCCCCN1CC[C@@H]2c3ccccc3CC[C@@H]21)c1ccc(-c2ccccc2)cc1`, the Ki at D(3) dopamine receptor is 50.1 nM; on D(2) dopamine receptor [1] it was 501 nM. The same compound displayed a clearance in series [2] of 59 mL/min/kg.

Turning to `O=C(NCCCCN1CC[C@H]2c3cccc(O)c3CC[C@@H]21)c1ccc(-c2ccccc2)cc1`, the Ki was 2 nM at D(3) dopamine receptor and 63.1 nM on D(2) dopamine receptor [1].

As for `CS(=O)(=O)Oc1ccc2c(c1)CC[C@H]1[C@H]2CCN1CCCCNC(=O)c1ccc(-c2ccccc2)cc1`, the inhibition constant Ki at D(3) dopamine receptor was 50.1 nM; on D(2) dopamine receptor [1], 1000 nM.

Source of the values: ChEMBL document CHEMBL1130629, “Fused aminotetralins: novel antagonists with high selectivity for the dopamine D3 receptor” (Bioorg Med Chem Lett, 1998).
